Laboratory results published in article PMC7394305 (Journal for Immunotherapy of Cancer, 2020).
Read-outs that look alike come from different tables or passages of the source.

Experiments:
MC38 tumors [1] = test: Gene expression analysis of MC38 tumors; format: in vivo, mouse; conditions: 14 days treatment
Method in brief: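 Mice bearing sc MC38 tumors were treated with test compound for 14 days. Tumor gene expression was profiled with the NanoString Mouse PanCancer Immune Profiling Panel.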

monocyte-derived DCs = test: Antigen-specific priming of HLA-A*0201 Melan-A CD8+ T cells; format: cell-based, human
tumor draining LN cells = test: ELISpot assay of tumor draining lymph node cells; format: in vivo, mouse; conditions: combination with anti-PD-L1; MC38-OVA tumor-bearing mice
CD103+ DC [2] = test: Pinocytosis assay; format: cell-based, mouse
Method in brief: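 1e6 iDCs were incubated with Alexa 488–ovalbumin (50 µg/mL final) in complete T cell medium for 30 min at 37°C, with 4°C as negative control. Cells were washed twice in ice-cold DPBS, kept chilled and analysed by flow cytometry.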

CD8+ T cells = test: T cell IFNγ secretion assay; format: cell-based, mouse; conditions: for EC50: Mus musculus, T-cell
OT-1 CD8+ T cells [3] = test: CD103+ DC co-culture with OT-1 CD8+ T cells; format: cell-based, mouse
CD103+ DC [4] = test: CD103+ DC mouse bone marrow differentiation cultures; format: cell-based
CD103+ DC [5] = test: Analysis of antigen presentation; format: cell-based, mouse
OT-1 CD8+ T cells [6] = test: Ex vivo CD103+ DC isolation and OT-I T cell co-culture; format: in vivo, mouse; conditions: CD103+ DC from TdLN of MC38-OVA mice
MC38-OVA tumors [7] = test: MC38-OVA syngeneic tumor model; format: in vivo, mouse
Method in brief: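 C57BL/6 mice bore sc MC38-OVA (5×10^5 cells in PBS) and were randomised at 80–100 mm3. Anti-CD8 or rat IgG2b isotype was injected every 3 days. Mice also got oral test compound 50 mg/kg twice daily plus anti-PD-L1 10 mg/kg ip twice weekly. Tumor volume was tracked twice weekly.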

MCA205 tumors = MCA205 tumors in immunodeficient NSG mice; format: in vivo, mouse; conditions: AZD4635 and anti-PD-L1 (D265A)
Method in brief: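 NSG mice got MCA205 cells sc (1×10^6 in PBS, right flank), with randomisation at 50–90 mm3. Treatment was oral test compound nanosuspension plus anti-PD-L1 (mIgG1 D265A, ip 10 mg/kg twice weekly). Tumor volume was measured twice weekly.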

MC38-OVA tumors [8] = test: Ex vivo stimulation cytokine flow cytometry of MC38-OVA tumors; format: in vivo, mouse; conditions: for IFN-γ, TNF-α, IL-2, granzyme B and CD107a on CD8+ T cells: PMA/ionomycin ex vivo stimulation
Method in brief: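 Dissociated MC38-OVA tumor cells were plated at 2–4e5 live cells/well in complete T cell medium. […] CD8+ T and NK cell cytokines and CD107a were then read by flow cytometry.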

MC38 tumors [9] = test: Tumor immunophenotyping flow cytometry of MC38 tumors; format: in vivo, mouse
F4/80+ macrophages = test: Mouse macrophage assay; format: cell-based; conditions: 10 µM NECA
[10] = AZD4635 + NECA, dead MC38-OVA tumor cells
[11] = whole ovalbumin protein, AZD4635+NECA
[12] = 5 μM NECA, dead MC38-OVA tumor cells
[13] = DC differentiated with 5 µM NECA, loaded with SIINFEKL peptide

SMILES: Cc1cc(-c2nnc(N)nc2-c2ccc(F)cc2)cc(Cl)n1 [AZD4635]
- expression of genes associated with immune activation relative to vehicle (MC38 tumors [1]): upregulated expression
- Melan-A26-35 tetramer positive CD8+ T cells (monocyte-derived DCs; 5 µM NECA, AZD4635 3 µM where given, tabulated, 4 donors, no NECA 32%): 16%
- IFN-γ response to OVA and p15E peptides (tumor draining LN cells): Strong activation of IFN-γ
- rescue of fluorescent OVA uptake (CD103+ DC [2]; AZD4635 3 µM with NECA): almost to levels in untreated control
- EC50 (CD8+ T cells; read-out: EC50 restoration of IFN-γ secretion, 0.1 µM NECA): 53 nM
- EC50 (CD8+ T cells; read-out: EC50 restoration of IFN-γ secretion, 1 µM NECA): 598 nM
- restoration of IFN-γ secretion (CD8+ T cells; in presence of NECA): back to baseline levels
- restoration of CD107a and IFN-γ (OT-1 CD8+ T cells [3]; AZD4635 + NECA, SIINFEKL peptide): comparable to untreated cells
- CD107a response relative to responses elicited by untreated cells (OT-1 CD8+ T cells [3]; [10]): 87%
- IFN-γ response compared with untreated cells (OT-1 CD8+ T cells [3]; [10]): not statistically different
- differentiation into CD103+ DC (CD103+ DC [4]; 3 µM AZD4635 then NECA): able to differentiate into CD103^+ DC efficiently
- rescue of antigen presentation compared with NECA treatment (CD103+ DC [5]; SIINFEKL pulsed cultures, AZD4635 3 µM + NECA): twofold
- antigen presentation level versus untreated CD103+ DCs (CD103+ DC [5]; [11]): restored to a level comparable to untreated
- increase of antigen presentation compared with NECA (CD103+ DC [5]; [11]): nearly fivefold
- proliferation of OT-1 CD8+ T cells (OT-1 CD8+ T cells [6]; anti-PD-L1+AZD4635 combination): 53%
- proliferation of OT-1 CD8+ T cells (OT-1 CD8+ T cells [6]; single agent, vehicle 5.8%): 28%
- tumor efficacy of combination (MC38-OVA tumors [7]; AZD4635 50 mg/kg twice daily with αPD-L1 10 mg/kg): appreciable beneficial combination effect
- antitumor activity after depletion of CD8 T cells (MC38-OVA tumors [7]; AZD4635+PD-L1 treatments, antimouse CD8 antibody): completely abrogated
- antitumor activity in immunodeficient mice (MCA205 tumors): completely abrogated
- NK cell IFN-γ production (MC38-OVA tumors [8]; combination with anti-PD-L1): minimal increase
- NK cell TNF-α production and CD107a expression (MC38-OVA tumors [8]; combination with anti-PD-L1): strong increase
- IFN-γ, TNF-α, IL-2, granzyme B and CD107a on CD8+ T cells (MC38-OVA tumors [8]; combination with anti-PD-L1): most significantly increased
- IFN-γ, TNF-α, IL-2, granzyme B and CD107a on CD8+ T cells (MC38-OVA tumors [8]; single agent): all enhanced
- MHCII and CD86 expression on CD11c+ DCs and F4/80+ macrophages (MC38 tumors [9]; 14 days, single agent): increased expression
- intratumoral frequencies of DCs and macrophages (MC38 tumors [9]; 14 days, single agent): did not increase
- frequency of infiltrating CD8+ cytotoxic lymphocytes compared with vehicle (MC38 tumors [9]; in combination with anti-PD-L1): significantly increased

SMILES: CCNC(=O)[C@H]1O[C@@H](n2cnc3c(N)ncnc32)[C@H](O)[C@@H]1O [NECA, 5′-(N-ethylcarboxamido) adenosine]
- suppression of MHCII expression relative to DMSO-treated controls (F4/80+ macrophages): > 90%
- Melan-A26-35 tetramer positive CD8+ T cells (monocyte-derived DCs): 2.5%
- reduction of cross-priming function of DCs (monocyte-derived DCs; 5 µM NECA): greater than 90%
- reduction of fluorescent OVA uptake (CD103+ DC [2]; NECA 5 µM): ~50%
- suppression of IFN-γ secretion (CD8+ T cells; 1 µM NECA, CD3/CD28 beads): 80%
- reduction of CD107a response (OT-1 CD8+ T cells [3]; [12]): 75%
- reduction of IFN-γ response (OT-1 CD8+ T cells [3]; [12]): 75%
- reduction of CD107a expression by OT-1 CD8+ T cells (OT-1 CD8+ T cells [3]; [13]): 72%
- reduction of IFN-γ secretion by OT-1 CD8+ T cells (OT-1 CD8+ T cells [3]; [13]): 60%
- CD103+ cells (CD103+ DC [4]; 5 µM NECA, untreated 80%): 57%
- antigen presentation compared with untreated CD103+ DC (CD103+ DC [5]; SIINFEKL pulsed cultures, NECA 5 µM): less than a third
- antigen presentation compared with untreated cells (CD103+ DC [5]; whole ovalbumin protein, NECA 5 µM): a log-fold reduced
